# Most compounds without a hit are left out; they make up all but 2.3% or so of the library.
# Mcl1-Noxa inh: disrupts binding of human Mcl-1 to Noxa peptide | Q07820 | TR-FRET Mcl-1/Noxa peptide binding, 2 h | inhibition, % at 21.7 µM | hit rate 1.5% among 220,000;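 active = compounds that cut the protein-peptide binding signal by more than 50% relative to plate controls in a single-dose test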;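 also: His-tagged Mcl-1 with rhodamine Noxa BH3 peptide and terbium anti-His antibody; 0% = Mcl-1 plus Noxa peptide wells and 100% = peptide-only wells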
# Mcl1-Bid inh: Mcl-1/Bid interaction inhibition; Q07820; TR-FRET Mcl-1/Bid-Dy647 peptide binding, 1536-well; inhibition, % at 21.7 µM; hit rate 0.97% among 220,000; AID 1021;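 active = compounds that cut the binding signal by more than half at the single screening dose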;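 also: His-tagged Mcl-1 with europium anti-His antibody binding Bid BH3 peptide; 0% = Mcl-1 plus peptide wells and 100% = peptide-only wells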
# MCL1-BIM inh: inhibitors of human MCL1 binding to BIM-BH3 peptide | Q07820 | GST-MCL1 / FITC-Bim-BH3 fluorescence polarization | inhibition, % at 10.9 µM | hit rate 0.68% among 320,000;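 active = inhibition above the mean inhibition of all tested compounds plus 3 SD, set per campaign, cut at about 40% in these data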;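 also: 0% = DMSO wells and 100% = unlabeled Bim-BH3 peptide control; higher means more loss of mP so more displacement of Bim peptide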
# Pemphigus Ab inh: blocks pemphigus antibody binding to human desmoglein-3. P32926. DSG3-coupled beads, scFv-anti-DSG3-GFP binding, flow cytometry; hits give low values. binding (percent of control), % at 10 µM. hit rate 0.48% among 310,000;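 active = binding more than 3 SD below its plate's average and above zero; inconclusive = below that plate limit but binding exactly zero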;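 also: hits lower antibody fragment binding to DSG3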
# Mcl-1 Bim block: human Bim-Mcl-1 interaction inhibition | inhibition, % at 10 µM | AID 1009 | hit rate 0.1% among 190,000 | Bead-based flow cytometry, Bim peptide-Mcl-1 binding; in the data active = inhibition above about 40%;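 also: 0% = no compound tracer wells and 100% = peptide blocker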
# T cell modulator: T cell immune modulation candidate. 2C CD8+ T cell-vesicle binding, flow cytometry; hits give low values. hit rate 0.068% among 330,000. response (vesicle binding), % at 7 µM;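 active = response, share of CD8 T cells binding vesicles, and their 90th percentile fluorescence all below set limits, cut at about 80% in these data, passing the limit was not always enough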;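 also: values below 100% mean blocked vesicle binding to the CD8+ T cells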
#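 System: murine 2C transgenic CD8+ T lymphocytes; also added: QL9-loaded Drosophila micro-vesicles; times: binding 1.5 h at 37 °C; measured by: flow cytometry, PE anti-B7-1 (FL2) versus Alexa647 anti-CD8 (FL8), PFA-fixed; control set: Peptide-free naked vesicles (low) and QL9 vesicles with 0.7% DMSO vehicle (high)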
# Active calls of the source: *; i = inactive; ? = inconclusive; nt = not tested or not shown.
SMILES,Mcl1-Noxa inh,Mcl1-Bid inh,MCL1-BIM inh,Pemphigus Ab inh,Mcl-1 Bim block,T cell modulator
COc1cccc(Sc2ccccc2/C=N/NC(N)=O)c1,8,9,2,38*,0,344
N#C/C(=C\c1ccc[nH]1)C(=O)Nc1ccccc1F,nt,nt,nt,104,nt,82
CCC(CC)c1nnc(NC(=O)c2c(C)nn(Cc3ccccc3Cl)c2C)s1,14,4,6,53*,4,188
CCN(CCNC(=O)CN1CCN(Cc2ccc(Cl)cc2)C1=O)c1ccccc1,-20,87*,1,157,0,186
COc1ccc2nc(C)cc(SCC(=O)N/N=C/c3c(OC)ccc4ccccc34)c2c1,3,64*,-6,77,-12,283
CN1CCN(c2nc(-c3cc4ccccc4o3)cs2)CC1,25,-32,1,102,-3,234
CCOc1ccc(NC(=O)CN2C(=O)/C(=C3\SC(=S)N(C4CCS(=O)(=O)C4)C3=O)c3ccccc32)cc1 (stereo not given),68*,81*,nt,85,nt,nt
Cc1ccc(/C=N/NC(=O)c2nnn(-c3nonc3N)c2CSc2ccccc2)o1,nt,nt,5,110,nt,459
O=C(Cc1ccc(Cl)cc1Cl)NC1CCCCCC1,nt,nt,-1,24*,nt,194
CCOc1ccc(C(=O)CC(=O)C(=O)NCCc2ccc(OC)c(OC)c2)cc1,-40,-61,-1,113,0,0
Cc1ccccc1C1C2=C(Nc3[nH]n(-c4ccccc4)c(=O)c31)c1ccccc1C2=O (stereo not given),19,-35,16,nt,4,0
Cc1nn(CC(=O)N2CCN(c3cccc(C(F)(F)F)c3)CC2)c(=O)c2cccn12,nt,nt,-2,nt,nt,524
CCc1ccc(NC(=O)c2ccc(NC3=NC4CS(=O)(=O)CC4S3)cc2)cc1 (stereo not given),nt,nt,-8,nt,nt,295
CN1CCc2c(OCC(=O)N3N=C(c4cccs4)CC3c3ccc(F)cc3)cccc2C1=O (stereo not given),10,54*,5,99,-4,369
O=C1NC(=Nc2ccc3ccccc3c2)S/C1=C/c1ccco1,64*,-66,13,98,2,372
c1ccc(Cc2nc3ccccc3s2)cc1,nt,nt,nt,122,nt,nt
CCCn1c(SC(C)C(=O)NC2CCCC(C)C2C)n[nH]c1=O (stereo not given),nt,nt,nt,79*,nt,nt
COc1cccc(Cn2nnc(C(=O)Nc3cc(C)ccc3OC)c2N)c1,-14,-27,-5,-1.1*,0,196
O=C(NCc1ccco1)c1ccc2nc3sc4c(c3c(=O)n2c1)CCCC4,68*,2,9,nt,8,389
C[C@H](CO)N1C[C@H](C)[C@@H](CN(C)Cc2cccc(C(F)(F)F)c2)OCc2cnnn2CCCC1=O,nt,nt,nt,105,nt,nt
Cc1cccc(S(=O)(=O)c2c(N)n(/N=C/c3ccccc3)c3nc4ccccc4nc23)c1,-4,-3,10,89*,-3,593
COc1cccc(OCCCn2ccnc2)c1,nt,nt,5,95,nt,547
COc1ccc(C2Nc3ccccc3C(=O)N2NC(C)=O)cc1OC (stereo not given),9,-6,-4,102,0,294
O=c1c(-c2ccccc2)c[nH]n1-c1cccc([N+](=O)[O-])c1,11,3,-7,77,0,271
O=C1/C(=C/c2ccco2)SC(=S)N1c1cccnc1,94*,24,nt,84,nt,nt
SMILES,Mcl1-Noxa inh,Mcl1-Bid inh,MCL1-BIM inh,Pemphigus Ab inh,Mcl-1 Bim block,T cell modulator
O=C(Cc1ccccc1)Nc1scc(-c2ccccc2)c1C(=O)N1CCOCC1,20,86*,-17,95,0,200
CCOc1ncccc1C(=O)NCCN1C(=O)S/C(=C/c2cccs2)C1=O,14,-16,14,79*,-2,215
COc1ccc(NS(=O)(=O)c2cccc(C(=O)O)c2)cc1,24,-24,13,110,-3,589
CC(C)NC(=O)Nc1ccc2c(c1)C(=O)N([C@H](C)CO)C[C@H](C)[C@@H](CN(C)S(=O)(=O)c1cn(C)cn1)O2,nt,nt,nt,106,nt,613
CCCCCCc1c(C)c2ccc(OCC(=O)N3CCC[C@H]3C(=O)O)c(C)c2oc1=O,nt,nt,14,105,nt,221
Cc1ccc(O)c(NC(=O)c2onc(C)c2Cl)c1,nt,nt,-17,94,nt,161
COc1ccccc1CNc1nc(-c2cc(C)n(C)c2C)cs1,90*,65*,nt,96,10,nt
CSC1=NSC2=NC(=O)/C(=C/c3coc4ccccc4c3=O)C(=N)N12,-56,-28,52*,101,18,296
COc1ccc(-c2nn(-c3ccccc3)cc2/C=N/Nc2ccc(S(N)(=O)=O)cc2[N+](=O)[O-])cc1OC,51*,-57,-6,87,0,198
CSC1=NC2(C[C@H]2c2ccccc2)C(=O)N1C (stereo not given in full),nt,nt,12,105,nt,176
COc1ccc(-c2nnc(COc3ccc4ccccc4c3)o2)cc1OC,1,5,1,101,-2,292
Cc1ccccc1NC(=O)N1CCNC(=O)C1CC(=O)Nc1cc(Cl)ccc1Cl (stereo not given),nt,nt,5,113,nt,114
CCc1ccc(-c2csc3ncn(CC(=O)NCc4ccco4)c(=O)c23)cc1,20,-73,0,117,nt,402
CCOC(=O)c1sc2nc(CC(C)C)c3c(c2c1N)CCC3,1,-22,1,-12*,13,77
O=C(CCC(=O)N(CC(=O)NC1CCCC1)c1cccc(F)c1)Nc1nccs1,nt,nt,8,104,nt,414
CCOc1ccc(C(C)=O)cc1N1C(=O)C2C3C=CC(C3)C2C1=O (stereo not given),14,-10,5,101,0,257
CC1CCN(CCCCOc2ccccc2[N+](=O)[O-])CC1,-1,53*,6,106,1,536
COc1ccc2c(c1)c1nc3ccccc3nc1n2CCn1c(=O)oc2ccccc21,21,37,-1,101,-2,459
COc1ccc(S(=O)(=O)N2CCCCC2)cc1NC(=O)CCNC(=O)c1ccc(Cl)cc1,nt,nt,nt,50*,nt,293
Cc1ccc2nc(NC(=O)c3ccc(-c4nc5ccccc5s4)s3)sc2c1,52*,79*,1,86,0,i
CC(CO)NS(=O)(=O)c1cc(Cl)ccc1F (stereo not given),nt,nt,nt,100,nt,nt
CC(C)(O)CN(C(=O)c1ccc([N+](=O)[O-])cc1)C1CCCC1,nt,nt,nt,98,nt,nt
COc1ccc(NC(=S)NN2C(C)CCCC2C)cc1 (stereo not given),52*,42,39,107,-9,204
O=S(=O)(Nc1cc(S(=O)(=O)N2CCOCC2)ccc1Cl)c1ccccc1,nt,nt,nt,106,nt,158
CC1(C)Cc2cccc(OCC(=O)Nc3ccccc3C(F)(F)F)c2O1,nt,nt,-10,77*,nt,228
Cc1cccc(C)c1NC(=O)COC(=O)CN1C(=O)C2CCCCC2C1=O (stereo not given),nt,nt,-4,105,nt,332
Cc1nc2sc3c(c2c(=O)[nH]1)CCC3,-12,-37,7,107,1,422
O=C(NCCCN1CCOCC1)c1cccc(NS(=O)(=O)c2ccc(Br)cc2)c1,nt,nt,1,106,nt,430
CCc1nnc(NC(=O)c2ccc3ncsc3c2)s1,41,56*,-1,103,nt,0
CCCNC(=O)N(C)C[C@@H]1Oc2cc(C#CC(C)(C)O)ccc2S(=O)(=O)N([C@H](C)CO)C[C@H]1C,nt,nt,nt,100,nt,nt

# Screens: PubChem BioAssay, several laboratories
